By Ki is commonly meant a dissociation constant, usually derived from enzyme kinetics or from competition with a known ligand.

The results in this text go back to ChEMBL document CHEMBL4049434, “Radiolabeled Dibenzodiazepinone-Type Antagonists Give Evidence of Dualsteric Binding at the M2 Muscarinic Acetylcholine Receptor” (J Med Chem, 2017).

Assay [1] addresses T1, Muscarinic acetylcholine receptor M2 (Homo sapiens, UniProt P08172).
T1 sequence (P08172 whole entry): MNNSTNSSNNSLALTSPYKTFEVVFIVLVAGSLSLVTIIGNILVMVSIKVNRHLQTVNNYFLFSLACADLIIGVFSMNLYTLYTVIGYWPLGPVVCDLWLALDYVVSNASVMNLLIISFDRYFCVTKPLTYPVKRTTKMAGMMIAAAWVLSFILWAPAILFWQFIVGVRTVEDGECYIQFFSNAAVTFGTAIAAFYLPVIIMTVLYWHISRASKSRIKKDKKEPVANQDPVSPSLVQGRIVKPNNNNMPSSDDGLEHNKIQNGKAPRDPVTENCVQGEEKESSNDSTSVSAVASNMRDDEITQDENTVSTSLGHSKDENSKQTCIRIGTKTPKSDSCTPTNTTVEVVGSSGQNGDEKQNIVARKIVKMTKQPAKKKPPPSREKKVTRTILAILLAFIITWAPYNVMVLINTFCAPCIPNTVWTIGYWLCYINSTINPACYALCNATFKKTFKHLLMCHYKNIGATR
Put plainly: Binding affinity to human muscarinic acetylcholine receptor M2 expressed in CHOK9 cell suspension after 2 hrs by liquid scintillation counting assay. Particulars: read-out: Kd(app).

The target of assay [2] is T1, Muscarinic acetylcholine receptor M2. As to the kind of experiment: Displacement of [3H]NMS from human muscarinic acetylcholine receptor M2 expressed in CHOK9 cells after 3 hrs by liquid scintillation counting assay. The format is cell-based. Particulars: read-out: Ki.
Assay [3] deals with T2, Muscarinic acetylcholine receptor M4 (Homo sapiens, UniProt P08173).
T2 sequence (P08173 whole entry): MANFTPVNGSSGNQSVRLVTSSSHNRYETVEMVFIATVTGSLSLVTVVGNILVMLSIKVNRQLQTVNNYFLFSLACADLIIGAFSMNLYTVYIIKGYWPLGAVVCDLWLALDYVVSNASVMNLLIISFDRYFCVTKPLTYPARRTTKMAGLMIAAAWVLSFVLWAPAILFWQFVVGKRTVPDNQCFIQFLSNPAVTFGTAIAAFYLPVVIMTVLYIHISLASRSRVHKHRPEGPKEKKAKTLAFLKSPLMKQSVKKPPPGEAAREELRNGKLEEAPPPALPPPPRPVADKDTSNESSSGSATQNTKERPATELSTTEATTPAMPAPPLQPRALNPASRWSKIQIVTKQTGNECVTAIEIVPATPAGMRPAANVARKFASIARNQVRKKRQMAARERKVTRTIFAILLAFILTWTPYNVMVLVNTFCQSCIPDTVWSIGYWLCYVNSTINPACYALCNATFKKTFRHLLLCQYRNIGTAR
As to the kind of experiment: Binding affinity to human muscarinic acetylcholine receptor M4 expressed in CHOK9 cells after 2 hrs by liquid scintillation counting assay. The format is cell-based.

In assay [4] the target is T1, Muscarinic acetylcholine receptor M2. As to the kind of experiment: Binding affinity to human muscarinic acetylcholine receptor M2 expressed in CHOK9 cell homogenate after 2 hrs by liquid scintillation counting assay. Particulars: read-out: Kd(app). In short, it runs like this: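 CHO-hM2 cell homogenates (25–30 μg protein/well) in L15 medium with 1% BSA, 23 ± 1 °C, 2 h with tritiated dimeric radioligand. Competition used 0.5 nM radioligand; additional 0.4, 1, 2 and 4 nM in W84 experiments. […] Four-parameter logistic fits; at least three experiments in triplicate.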

Assay [5] has the same target. Put plainly: Binding affinity to human muscarinic acetylcholine receptor M2 expressed in live adherent CHOK9 cells after 2 hrs by liquid scintillation counting assay. Format: cell-based. In short, it runs like this:
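Live adherent CHO-hM2 cells in L15 medium with 1% BSA, 23 ± 1 °C, 2 h incubation. Competition at 2 nM radioligand; additional 4, 8, 15 and 30 nM in W84 experiments. […] Saturation data fitted one-site; competition by four-parameter logistic fits; at least three experiments in triplicate.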

The target is the same in assay [6]. Put plainly: Binding affinity to human muscarinic acetylcholine receptor M2 expressed in live adherent CHOK9 cells assessed as saturation binding after 2 hrs by liquid scintillation counting assay.
The target is the same in assay [7]. Put plainly: Ratio of binding affinity to human muscarinic acetylcholine receptor M2 expressed in CHOK9 cells assessed as dissociation rate constant to binding affinity to human muscarinic acetylcholine receptor M2 expressed in CHOK9 cells assessed as association rate constant. Format: cell-based.
The target is the same in assay [8]. Put plainly: Displacement of [3H]NMS from human muscarinic acetylcholine receptor M2 expressed in CHO cells after 2 hrs. Format: cell-based. Background: In a radioligand displacement assay an active substance lowers the binding of a labelled ligand.
Assay [9] has the same target. As to the kind of experiment: Displacement of [3H]Dimethyl-W84 from human muscarinic acetylcholine receptor M2 expressed in CHO cells after 2 hrs. Format: cell-based.
The target is the same in assay [10]. Put plainly: Displacement of [3H]UR-AP060 from human muscarinic acetylcholine receptor M2 expressed in CHOK9 cell homogenate after 3 hrs by liquid scintillation counting assay.
The target is the same in assay [11]. As to the kind of experiment: Displacement of [3H]UNSW-MK259 from human muscarinic acetylcholine receptor M2 expressed in CHOK9 cells after 3 hrs by liquid scintillation counting assay. The format is cell-based.
The target is the same in assay [12]. Put plainly: Binding affinity to human muscarinic acetylcholine receptor M2 expressed in CHOK9 cell homogenate assessed as saturation binding after 2 hrs by liquid scintillation counting assay.

For the compound `O=C(O)C(F)(F)F.O=C(O)C(F)(F)F.O=C(O)C(F)(F)F.O=C(O)C(F)(F)F.[3H]CC([3H])C(=O)NCc1cc(C(=O)NCCNC(=O)CCc2cn(CCCCC3CCN(CC(=O)N4c5ccccc5NC(=O)c5ccccc54)CC3)cn2)cc(C(=O)NCCNC(=O)CCc2cn(CCCCC3CCN(CC(=O)N4c5ccccc5NC(=O)c5ccccc54)CC3)cn2)c1` (configuration not stated), the Kd in [1] is 0.31 nM; in assay [3], 0.67 nM; in assay [4] it was 0.22 to 0.24 nM; in assay [5] it was 0.91 nM; in assay [6], 0.31 nM; in assay [7], 0.2 nM. Moreover, the Ki in assay [2] was 0.41 nM.
Turning to `C[N+](C)(CCCCCC[N+](C)(C)CCCN1C(=O)c2ccccc2C1=O)CCCN1C(=O)c2ccccc2C1=O`, the Ki was 31.6 nM in assay [8], 31.6 nM in assay [9], 1070 nM in [10] and 39.8 nM in assay [11]. Besides, the Kb in assay [10] (read-out: pA2 (converted)) was 263 nM; in assay [11] (read-out: pA2 (converted)), 155 nM.
As for `O=C(O)C(F)(F)F.O=C(O)C(F)(F)F.O=C(O)C(F)(F)F.O=C(O)C(F)(F)F.[3H]CC([3H])C(=O)NC1CN(CCCCC2CCN(CC(=O)N3c4ccccc4NC(=O)c4ccccc43)CC2)CCN(CCCCC2CCN(CC(=O)N3c4ccccc4NC(=O)c4ccccc43)CC2)C1` (configuration not stated), the values for the Kd in assay [12], in [4] and in assay [5] were 4.6 nM, 3 to 4.6 nM and 8.4 nM, respectively. For the same compound, the inhibitory constant (Ki) in assay [2] was determined as 0.71 nM.
